Experimental data published in PMC11112339 (iScience, 2024).
Entries after “also recorded” stand apart in the source; their conditions may differ.

Key:
mVDAC1 N238R = mVDAC1 N238R (Mus musculus, UniProt Q60932, N251R); assay: Thermal denaturation; format: binding; conditions: small molecule 1 mM in DMF; mean ± SEM n=3
How it was run: (§1)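 Wild-type or mutant refolded mVDAC1 (0.9 mg/ml final in 20 mM Tris-HCl, 50 mM NaCl, 0.1% LDAO, pH 8.0) was pretreated 1 h at 4°C with 1 mM test compound or 0.5% DMF. It was heated in capillaries from 35 to 95°C at 30°C/min while tryptophan fluorescence was read at 330/350 nm. Ti was the first-derivative maximum of F350/F330, checked by Hill fit. ΔTi was treated versus untreated, with ≥3 repeats.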

mVDAC1 wild-type [1] = target: T1, mVDAC1 wild-type (Mus musculus, UniProt Q60932); assay: Fluorescence polarization NADH competition assay; format: binding
How it was run: (§2)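 This is an FP competition assay. Refolded, SEC-purified recombinant mVDAC1 (7 μM) was preloaded with 5 μM NADH and titrated with increasing test compound. Buffer was 20 mM Tris, 50 mM NaCl, 0.1% LDAO, pH 8.0. FP was computed from parallel and perpendicular intensities. Apparent KD came from a Hill fit of FP against compound concentration, run in triplicate.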

mVDAC1 N207R = mVDAC1 N207R (Mus musculus, UniProt Q60932, N220R); assay: Thermal denaturation; format: binding; conditions: small molecule 1 mM in DMF; mean ± SEM n=3
How it was run: as §1

mVDAC1 K236A [2] = target: T2, mVDAC1 K236A (Mus musculus, UniProt Q60932, K249A); assay: Thermal denaturation; format: binding; conditions: small molecule 1 mM in DMF; mean ± SEM n=3
How it was run: as §1

mVDAC1 K236A [3] = target: T2, mVDAC1 K236A; assay: Fluorescence polarization NADH competition assay; format: binding; conditions: apparent KD, NADH 5 μM, protein 7 μM, mean ± SEM n=3
How it was run: as §2

mVDAC1 N238K [4] = target: T3, mVDAC1 N238K (Mus musculus, UniProt Q60932, N251K); assay: Thermal denaturation; format: binding; conditions: small molecule 1 mM in DMF; mean ± SEM n=3
How it was run: as §1

mVDAC1 wild-type [5] = target: T1, mVDAC1 wild-type; assay: Thermal denaturation; format: binding; conditions: mean ± SEM n=3; for Temperature denaturation inflection point (Ti) shift: mVDAC1 0.9 mg/mL in LDAO, VA molecule 1 mM vs DMF 0.5%; for Inflection temperature T(i), WT: small molecule 1 mM in DMF
How it was run: as §1

NIH-3T3 = assay: Cell viability MTT assay; format: cell-based; conditions: Mus musculus, NIH3T3, 48 h, read-out: Half the effective dose (EC50), cell viability
How it was run: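 NIH-3T3 kept in high-glucose DMEM with 10% calf serum and penicillin/streptomycin at 37°C, 5% CO₂, used at 70–80% confluency. Seeded 10.000 cells/well, treated 24 h later with a concentration range of test compound for 48 h. MTT added (final 5 mg/ml), 3 h at 37°C, formazan dissolved in DMSO, absorbance 590 nm. n = 3, mean ± SEM; EC50 by nonlinear regression.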

mVDAC1 F18A = mVDAC1 F18A (Mus musculus, UniProt Q60932, F31A); assay: Thermal denaturation; format: binding; conditions: small molecule 1 mM in DMF; mean ± SEM n=3
How it was run: as §1

mVDAC1 R218Y = mVDAC1 R218Y (Mus musculus, UniProt Q60932, R231Y); assay: Thermal denaturation; format: binding; conditions: small molecule 1 mM in DMF; mean ± SEM n=3
How it was run: as §1

mVDAC1 N238F = mVDAC1 N238F (Mus musculus, UniProt Q60932, N251F); assay: Thermal denaturation; format: binding; conditions: small molecule 1 mM in DMF; mean ± SEM n=3
How it was run: as §1

mVDAC1 N238K [6] = target: T3, mVDAC1 N238K; assay: Fluorescence polarization NADH competition assay; format: binding
How it was run: as §2

mVDAC1 wild-type [7] = target: T1, mVDAC1 wild-type; assay: Fluorescence polarization, NADH binding to purified VDAC1; conditions: read-out: KD of NADH, VDAC1 wild-type; 5 μM NADH titrated with protein; Hill fit
How it was run: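 NADH at 5 μM was titrated with increasing recombinant refolded mVDAC1 in 20 mM Tris, 50 mM NaCl, 0.1% LDAO, pH 8.0. NADH intrinsic fluorescence was read at ex 355 / em 460 nm. FP was computed from parallel and perpendicular intensities. KD came from a nonlinear Hill fit of FP against protein concentration, in triplicate.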

non-tumor (NT) organoids = assay: Organoid viability, CellTiter-Glo 3D; format: cell-based, human; conditions: 72 h
How it was run: (§3)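 Organoids came from dissociated patient tumour (iCCA) or non-tumour biopsies, embedded in reduced-growth-factor BME droplets with expansion medium. After 3 days, test compound was added at graded concentrations in expansion medium with 0.02% Tween20 for 72 h. Viability was read by CellTiter-Glo 3D luminescence as % of DMSO-treated organoids, with ≥3 independent experiments. EC50 (tumour organoids) came from nonlinear regression.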

Tumor (iCCA) organoids = assay: Organoid viability, CellTiter-Glo 3D; format: cell-based, human; conditions: 72 h; for EC50: Homo sapiens, read-out: EC50, iCCA-derived organoids growth
How it was run: as §3

[8] = system: iCCA patient-derived 2D cells; assay: MTT viability of patient-derived 2D cells; format: cell-based, human; conditions: 72 h exposure, 2μM
How it was run: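 Primary 2D cells came from iCCA patient biopsies, with paired non-tumour cells as control. Cells were grown in DMEM/F-12 with 10% FBS and 1% pen/strep. They were seeded at 5.000 cells/well, treated 3 days later with test compound at 2 μM for 72 h, and scored by MTT absorbance. n = 3.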

mVDAC1 = mVDAC1 (Mus musculus, UniProt Q60932); assay: 19F NMR protein-ligand interaction experiment; format: binding; conditions: compound 100 μM in LDAO buffer, with 5 μM mVDAC1
How it was run: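 Recombinant mouse VDAC1 was expressed in E. coli M15, refolded from inclusion bodies into LDAO and purified by SEC. Test compound was used at 100 μM final in 20 mM Tris-HCl, 50 mM NaCl, 0.1% LDAO, pH 8.0, with or without 5 μM VDAC1. 19F spectra were taken at 298 K: 0.56 s acquisition, 1 s inter-scan delay, 256 scans, 2 Hz exponential broadening.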

mVDAC1 N207R, sequence (Q60932 14-296 N220R): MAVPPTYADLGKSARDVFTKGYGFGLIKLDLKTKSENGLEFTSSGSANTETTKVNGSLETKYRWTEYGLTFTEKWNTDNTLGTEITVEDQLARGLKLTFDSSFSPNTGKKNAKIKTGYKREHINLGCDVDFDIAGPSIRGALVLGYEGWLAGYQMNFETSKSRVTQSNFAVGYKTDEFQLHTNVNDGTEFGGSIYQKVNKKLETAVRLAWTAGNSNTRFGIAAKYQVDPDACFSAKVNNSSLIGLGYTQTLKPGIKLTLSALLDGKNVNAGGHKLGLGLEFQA
mVDAC1, sequence (Q60932 14-296): as the sequence (Q60932 14-296 N220R) above, with R207N counted along it
T1 sequence (Q60932 14-296): as the sequence (Q60932 14-296 N220R) above, with R207N counted along it
mVDAC1 F18A, sequence (Q60932 14-296 F31A): as the sequence (Q60932 14-296 N220R) above, with F18A, R207N counted along it
T2 sequence (Q60932 14-296 K249A): as the sequence (Q60932 14-296 N220R) above, with R207N, K236A counted along it
mVDAC1 N238F, sequence (Q60932 14-296 N251F): as the sequence (Q60932 14-296 N220R) above, with R207N, N238F counted along it
mVDAC1 N238R, sequence (Q60932 14-296 N251R): as the sequence (Q60932 14-296 N220R) above, with R207N, N238R counted along it
T3 sequence (Q60932 14-296 N251K): as the sequence (Q60932 14-296 N220R) above, with R207N, N238K counted along it
mVDAC1 R218Y, sequence (Q60932 14-296 R231Y): as the sequence (Q60932 14-296 N220R) above, with R207N, R218Y counted along it

Row | SMILES | Inflection temperature T(i), N238R (mVDAC1 N238R) [°C] | Kd (mVDAC1 wild-type [1]) [µM] | Inflection temperature T(i), N207R (mVDAC1 N207R) [°C] | Inflection temperature T(i), K236A (mVDAC1 K236A [2]) [°C] | Kd (mVDAC1 K236A [3]) [µM] | Inflection temperature T(i), N238K (mVDAC1 N238K [4]) [°C] | Temperature denaturation inflection point (Ti) shift (mVDAC1 wild-type [5]) | Inflection temperature T(i), WT (mVDAC1 wild-type [5]) [°C] | Inflection temperature T(i), F18A (mVDAC1 F18A) [°C] | Inflection temperature T(i), R218Y (mVDAC1 R218Y) [°C] | Inflection temperature T(i), N238F (mVDAC1 N238F) [°C] | Kd (mVDAC1 N238K [6]) [µM] | Kd (mVDAC1 wild-type [7]) [µM] | EC50 (Tumor (iCCA) organoids) [µM] | EC50 (NIH-3T3) [µM] | effect on viability of non-tumor organoids (non-tumor (NT) organoids) | effect on viability of iCCA organoids (Tumor (iCCA) organoids) | reduction in iCCA cell viability [8] | 19F resonance change upon VDAC1 binding (mVDAC1)
1 | O=C1C(=Cc2ccc(Cl)cc2)CSc2ccccc21 [VA-D11, 3-[(4-chlorophenyl)methylidene]thiochromen-4-one] | 63.1 ± 0.1 | 15.9 ± 0.7 | 62.9 ± 0.1 | 57.9 ± 0.1 | 24.2 ± 0.6 | 64.5 ± 0.1 | +4.7 ± 0.1 °C | 60.2 ± 0.1 | 57.2 ± 0.1 | 62.3 ± 0.1 | 63.1 ± 0.1 | 13.1 ± 0.4 | – | – | 118 ± 3 | – | – | – | –
2 | NC(=O)C1=CN([C@@H]2O[C@H](COP(=O)(O)OP(=O)(O)OC[C@H]3O[C@@H](n4cnc5c(N)ncnc54)[C@H](O)[C@@H]3O)[C@@H](O)[C@H]2O)C=CC1 [NADH] | – | – | – | – | – | – | – | – | – | – | – | – | 6.8 ± 0.06 | – | – | – | – | – | –
3 | Nc1ccn([C@@H]2O[C@H](CO)[C@@H](O)C2(F)F)c(=O)n1 [GMB, gemcitabine, reference compound] | – | – | – | – | – | – | – | – | – | – | – | – | – | – | – | significant efficacy | significant efficacy | – | –
4 | CC(=O)N(c1nc(COC(=O)c2ccsc2)cs1)c1ccccc1F [VA-D10, [2-(N-acetyl-2-fluoroanilino)-1,3-thiazol-4-yl]methyl thiophene-3-carboxylate] | 63.1 ± 0.1 | 18.5 ± 0.2 | 62.9 ± 0.1 | 57.9 ± 0.1 | 28 ± 0.7 | 64.4 ± 0.1 | +4.9 ± 0.1 °C | 60.5 ± 0.1 | 57.3 ± 0.1 | 62.2 ± 0.2 | 63.3 ± 0.1 | 10.7 ± 0.1 | – | 25 ± 6 | 160 ± 4 | – | reduce cell viability of iCCA organoids in a dose-dependent manner | about 50% | direct binding; also recorded: significantly move their chemical shifts

Now from value to compound, other results behind:

Row | Inflection temperature T(i), N238R (mVDAC1 N238R) [°C] | Kd (mVDAC1 wild-type [1]) [µM] | Inflection temperature T(i), N207R (mVDAC1 N207R) [°C] | Inflection temperature T(i), K236A (mVDAC1 K236A [2]) [°C] | Kd (mVDAC1 K236A [3]) [µM] | Inflection temperature T(i), N238K (mVDAC1 N238K [4]) [°C] | Temperature denaturation inflection point (Ti) shift (mVDAC1 wild-type [5]) | Inflection temperature T(i), WT (mVDAC1 wild-type [5]) [°C] | Inflection temperature T(i), F18A (mVDAC1 F18A) [°C] | Inflection temperature T(i), R218Y (mVDAC1 R218Y) [°C] | Inflection temperature T(i), N238F (mVDAC1 N238F) [°C] | Kd (mVDAC1 N238K [6]) [µM] | Kd (mVDAC1 wild-type [7]) [µM] | EC50 (Tumor (iCCA) organoids) [µM] | SMILES | EC50 (NIH-3T3) [µM] | effect on viability of non-tumor organoids (non-tumor (NT) organoids) | effect on viability of iCCA organoids (Tumor (iCCA) organoids) | reduction in iCCA cell viability [8] | 19F resonance change upon VDAC1 binding (mVDAC1)
5 | 61.8 ± 0.1 | 18.7 ± 0.6 | 63.0 ± 0.1 | 57.0 ± 0.1 | 28.8 ± 0.2 | 63.8 ± 0.1 | +4.6 ± 0.1 °C | 60.2 ± 0.1 | 58.1 ± 0.1 | 61.6 ± 0.1 | 63.2 ± 0.1 | 14.9 ± 0.5 | – | – | Cc1ccc(C(=O)OCC(=O)N=c2sccn2Cc2ccccc2Cl)s1 [VA-C6, [2-[[3-[(2-chlorophenyl)methyl]-1,3-thiazol-2-ylidene]amino]-2-oxoethyl] 5-methylthiophene-2-carboxylate] | 127 ± 4 | – | – | – | –
6 | 62.5 ± 0.1 | 18.7 ± 0.3 | 63.2 ± 0.1 | 57.3 ± 0.1 | 26.4 ± 0.4 | 64.0 ± 0.1 | +4.6 ± 0.1 °C | 60.2 ± 0.1 | 58.0 ± 0.1 | 62.3 ± 0.1 | 64.0 ± 0.1 | 15.2 ± 0.1 | – | 15 ± 2 | O=C(CC(O)(c1nc2ccccc2s1)C(F)(F)F)c1cccc(Br)c1 (stereo not drawn) [VA-C1, 3-(1,3-benzothiazol-2-yl)-1-(3-bromophenyl)-4,4,4-trifluoro-3-hydroxybutan-1-one] | 146 ± 3 | – | reduce cell viability of iCCA organoids in a dose-dependent manner | about 50% | direct binding; also recorded: reduction and broadening of its peak
